Screening data as filed in PubChem.
Rows were chosen to be rich in hits. Some 1.9% of all compounds tested hit in one or more screens of this group.
Rtt109 Vps75: inhibitors of C. albicans Rtt109/Vps75 HAT, primary screen, biochemical, ThioGlo CoA-SH fluorescence, plate reader | Histone acetyltransferase RTT109 (Candida albicans (strain SC5314 / ATCC MYA-2876)), … | purified Rtt109/Vps75, 4 h | inhibition, % at 34.9 µM | 330,000 compounds, 0.16% hits;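 active = inhibition of at least 50% in every replicate; inconclusive = best replicate reaches 50% inhibition but some replicates fall short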
Target sequence (Q5AAJ8 whole entry, looked up): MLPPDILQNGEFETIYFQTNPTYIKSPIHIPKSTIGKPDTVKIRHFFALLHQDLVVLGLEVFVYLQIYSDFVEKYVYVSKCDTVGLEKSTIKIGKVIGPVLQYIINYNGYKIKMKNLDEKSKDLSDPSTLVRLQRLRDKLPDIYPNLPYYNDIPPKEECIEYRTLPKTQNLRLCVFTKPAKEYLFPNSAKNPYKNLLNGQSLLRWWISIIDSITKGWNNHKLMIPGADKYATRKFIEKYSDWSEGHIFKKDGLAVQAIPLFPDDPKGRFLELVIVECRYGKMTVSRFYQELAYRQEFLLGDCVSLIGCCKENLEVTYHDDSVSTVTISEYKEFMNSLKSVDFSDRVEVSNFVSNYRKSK
HIV Env fusion: inhibitors of HIV-1 Env-driven cell-cell fusion, primary screen, HeLa-JRFL effector, CEM21 target cells, luciferase; 360,000 compounds, 1.1% hits; inhibition, % at 12.3 µM; AID 651610, 2012;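 active = mean replicate inhibition score of at least 50 and every replicate individually at or above 50; inconclusive = only one of the two criteria met; inactive = mean below 50 and not all replicates reaching 50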;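 also: 0% = plate neutral controls and 100% = maraviroc near 300 nM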
PglD DTNB: C. jejuni PglD acetyltransferase inhibitors, primary screen, biochemical, DTNB colorimetric, single point; 360,000 compounds, 0.098% hits; purified PglD enzyme, DTNB colorimetric CoA detection; UDP-N-acetylbacillosamine N-acetyltransferase PglD (Campylobacter jejuni); inhibition, % at 12.5 µM; in the data active = inhibition above about 16%, passing the limit was not always enough; inconclusive = no clear call, values can overlap the other calls
SR-BI DiI inh: inhibitors of SR-BI mediated HDL lipid uptake, primary screen, ldlA[mSR-BI] cells, fluorescence, single point; 320,000 compounds, 0.96% hits; inhibition, % at 12.5 µM; ldlA[mSR-BI] CHO cells, DiI-HDL uptake fluorescence, 3 h; AID 488896, 2010; Scavenger receptor class B member 1 (Mus musculus), Q61009;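 active = mean replicate inhibition of at least 70% and a set share of replicates each scoring 70 or more; inconclusive = meets just one of the two criteria; inactive = fails both criteria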;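 also: 0% = median of neutral control wells and 100% = median of positive control wells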
N-glyco inh: increase of ERlucT glycosylation luciferase signal, primary screen, N-linked glycosylation inhibitor project, D54 ERlucT cells, luminescence, set 2 | reporter increase, % at 12.5 µM | AID 588692, 2011 | 360,000 compounds, 0.23% hits | D54 ERlucT glycosylation luciferase reporter, 24 h; percent of 100 nM tunicamycin response;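 active = mean luciferase reporter signal, scaled so untreated is 0 and the glycosylation-blocking control 100, at or above a set limit in every replicate; inconclusive = mean reaches the limit but not every replicate does; inactive = mean below the limit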;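 also: luciferase carries N-glycosylation sites so blocking glycosylation raises the light; 0% = median of neutral control wells and 100% = median of 100 nM tunicamycin wells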
SR-BI uptake up: activators of SR-BI mediated DiI-HDL uptake, primary screen, ldlA[mSR-BI] CHO cells, DiI fluorescence; 3 h; 100 = double the neutral-control signal; activation, % at 12.5 µM; 320,000 compounds, 0.096% hits;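 active = mean replicate activation of at least 60% and every replicate at or above 60%; inconclusive = mean or all-replicate condition met, but not both; inactive = mean below 60% and not all replicates reaching 60%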;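 also: 0% = median plate neutral-control signal and 100% = twice that signal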
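Material – SR-BI-overexpressing, LDLR-lacking CHO cells · Medium – BSA-supplemented, HEPES-buffered Ham's F12, pH 7.4 · Doses – single concentration · Times – compound with DiI-HDL co-incubation, 3 h at 37 °C · Measured by – bottom-read fluorescence, 550/595 nm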
* hit, by the source's call; ? = inconclusive; . = no result shown; [ ] = another dose, or the depositor's remark.

SMILES	Rtt109 Vps75	HIV Env fusion	PglD DTNB	SR-BI DiI inh	N-glyco inh	SR-BI uptake up
COc1ccc(-c2cnc3c(c2)C(=O)N([C@H](C)CO)C[C@H](C)[C@H](CN(C)C(=O)Nc2cccc4ccccc24)O3)cc1	.	3[16.7 µM]	-6	.	.	.
CCc1ccc(/C=C2\SC(=S)N(CCCC(=O)NC3=NCCS3)C2=O)cc1	.	59*	4	.	-4	.
CNC(=O)C[C@@H]1CC[C@H]2[C@H](COc3ccc(NC(=O)Nc4c(C)noc4C)cc3C(=O)N2C)O1	.	11[16.7 µM]	.	.	.	.
COC(=O)C[C@H]1CC[C@@H]2[C@H](COC[C@@H](O)CN2S(=O)(=O)c2ccc(F)cc2)O1	.	-8[16.7 µM]	2	.	.	.
COc1ccccc1-c1nc(-c2ccccn2)no1	-2	26	-1	5	-19	-5
NC(=O)Nc1ccc(C(=O)OCC(=O)Nc2cccc(S(=O)(=O)NC3=NCCC3)c2)cc1	-2	.	-4	76*	2	-76
COCC#Cc1cnc2c(c1)C(=O)N([C@@H](C)CO)C[C@@H](C)[C@@H](CN(C)C(=O)C1CC1)O2	.	-17[16.7 µM]	-46	.	.	.
Cc1ccc(C2=NS(=O)(=O)N(C)C(C(=O)Nc3cc(C)n(CC(=O)N4CCC(C)CC4)n3)=C2)cc1	?	1	-9	86*	3	-86
C[C@@H]1CN([C@@H](C)CO)C(=O)c2cccc(NC(=O)c3ccc(-c4nccs4)cc3)c2O[C@H]1CN(C)Cc1ccccc1	.	13[16.7 µM]	11	.	.	.
CC(C)NC(=O)N(C)C[C@H]1Oc2cc(C#Cc3ccc(F)cc3)ccc2S(=O)(=O)N([C@@H](C)CO)C[C@@H]1C	.	?	0	.	.	.
COc1ccc2sc(N(CCCN(C)C)C(=O)c3ccc(S(=O)(=O)N4CCc5ccccc5C4)cc3)nc2c1	-2	102*	-3	-8	-5	8
CNC[C@@H]1Oc2c(NC(=O)Nc3c(C)noc3C)cccc2C(=O)N([C@@H](C)CO)C[C@H]1C	.	8[16.7 µM]	-2	.	.	.
COc1ccc(CN(C)C[C@@H]2Oc3ccc(NC(=O)Nc4ccc(OC)cc4)cc3C(=O)N([C@H](C)CO)C[C@@H]2C)cc1	.	63*[16.7 µM]	-2	.	.	.
C[C@H](CO)N1C[C@H](C)[C@H](CN(C)Cc2ccccc2)OCCCC[C@H](C)Oc2ccc(NC(=O)Nc3ccc(C(F)(F)F)cc3)cc2C1=O	.	66*[16.7 µM]	-1	.	.	.
COC(=O)c1ccc(NC(=O)c2ccc(NS(=O)(=O)c3cccc4cccnc34)cc2)cc1	-2	.	-1	1	14	-1
COc1ccc(OCC(=O)NNC(=O)C2CCN(c3ncnc4sc(C)c(C)c34)CC2)cc1	10	20	-3	56	-1	-56
COc1ccc(C(=O)NC(=S)NNC(=O)c2ccco2)cc1	-12	-7	7	-42	1	42
Cc1cccc2c(N=NC(=O)c3ccc(NS(=O)(=O)c4cccs4)cc3)c(O)[nH]c12	2	-1	0	5	-1	-5
Cc1cc(C(=O)CN2C(=O)NC(C)(c3ccccc3)C2=O)c(C)n1CC1CCCO1 (stereo not given)	1	.	.	-8	2	8
Cn1c(N)c(C(=O)COC(=O)c2cc(S(=O)(=O)N3CCOCC3)ccc2F)c(=O)n(C)c1=O	-3	.	-1	9	50*	-9
O=C(C1CCC(CNc2nc(=S)[nH]c3ccccc23)CC1)N1CCN(c2ccccn2)CC1 (stereo not given)	5	65*	-2	58	-3	-58
COc1ccc(C(C(=O)NC2CCCC2)N(C(=O)c2ccoc2C)c2ccc(C)cc2)cc1 (stereo not given)	-9	90*	-3	-14	-6	14
COc1ccc(NC(=O)c2ccco2)cc1NC(=O)c1cccc(OC(C)C)c1	8	113*	4	12	-1	-12
Cc1ccccc1C(=O)Nc1cccc(NC(=O)c2ccc(F)cc2)c1	6	-15	-5	79*	0	-79
COc1cc(-c2ccc3oc(-c4ccsc4)cc(=O)c3c2)cc(OC)c1OC	-2	22	2	73*	1	-73
SMILES	Rtt109 Vps75	HIV Env fusion	PglD DTNB	SR-BI DiI inh	N-glyco inh	SR-BI uptake up
COc1cccc(CN(Cc2ccccc2F)S(=O)(=O)c2ccc(S(=O)(=O)NCc3ccccc3)cc2)c1	-2	68*	.	9	-3	-9
Cc1ccc(/C(=N\O)c2oc3c(C)c4oc(=O)cc(C)c4cc3c2C)cc1	-12	-155	9	15	1	-15
CCN1C(=O)C(CC(=O)Nc2ccccc2)S/C1=N\c1ccccn1 (stereo not given)	-6	8	.	78*	1	-78
COc1ccc(NC(=O)CN(C)C(=O)CN2C(=O)c3ccc([N+](=O)[O-])cc3C2=O)cc1	12	-9	-3	4	1	-4
C=CC[C@H](CC(=O)N(CCO)Cc1ccccc1)C(=O)NC[C@@H](OC(=O)[C@@H](CC=C)Cc1ccc(F)cc1)c1ccccc1	14	-124	4	38	-3	-38
CN(C)C(=O)C[C@@H]1C[C@@H]2c3cc(NC(=O)Nc4ccc(C(F)(F)F)cc4)ccc3O[C@@H]2[C@H](CO)O1	.	.	4	.	.	.
O=C(C[n+]1ccc(-c2cc(C(=O)Nc3cccc(C(F)(F)F)c3)c3ccccc3n2)cc1)c1cccc([N+](=O)[O-])c1	3	7	9	87*	1	-87
O=C(Nc1ccccc1C(=O)NC(Cc1ccccc1)C(=O)NC1CCCCC1)c1ccccc1 (stereo not given)	2	66*	.	11	0	-11
COc1ccc(-c2cn(CC[C@H]3CC[C@H](N)[C@@H](CO)O3)nn2)cc1	.	3[16.7 µM]	0	.	.	.
O=C(N/N=C/c1ccccc1)c1ccc2c(c1)OCO2	3	-130	1	-1	-10	1
NC(N)=NC(=O)c1nc(Cl)c(N2CCCCCC2)nc1N	27	62*	-1	25	-4	-25
C[C@@H]1CN([C@H](C)CO)S(=O)(=O)c2ccc(-c3cccc(F)c3)cc2O[C@@H]1CN(C)C	.	10[16.7 µM]	1	.	.	.
Cc1c(Nc2nc3ccccc3nc2NS(=O)(=O)c2cccc(Cl)c2)c(=O)n(-c2ccccc2)n1C	-2	-6	.	2	0	-2
CCN(CC(O)Cn1c2ccccc2c2ccccc21)S(=O)(=O)c1ccc(C)cc1 (stereo not given)	-2	56*	3	34	-6	-34
COc1ccc(CN(C)C[C@@H]2Oc3c(NS(=O)(=O)c4ccc(F)cc4)cccc3C(=O)N([C@@H](C)CO)C[C@H]2C)cc1	.	.	-2	.	.	.
